Activity calls are given as the source filed them.
Legend:
[1] = system: P388; assay: Evaluation in vivo against […] cell line for percentage increase in lifespan of drug-treated tumor-bearing animals when treated at 45 mg/kg dose.(ILS); type: functional, Mus musculus
Method in brief: (§1)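 Animals received 10^6 P388 cells intraperitoneally. On day 1, 24 h after inoculation, a single intraperitoneal drug dose was given in 0.1 mL of 30% v/v dimethylacetamide/water. ILS is the percentage increase in lifespan of treated tumor-bearing animals at the optimal dose, defined as the dose giving maximal life extension. ILS above 20% is counted as significant.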

[2] = species: Bos taurus; assay: Spectrophotometry for binding to calf thymus DNA in 0.01 M HEPES buffer (pH 7.0) at 25 degree C; type: ADME; details: cattle
[3] = system: P388; assay: Inhibition of cell growth in culture against wild type P388 murine leukemia; type: functional, cell-based, Mus musculus
Method in brief: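 Wild-type P388 murine leukemia cells were kept in log phase in RPMI 1640 with 10% fetal calf serum. Drug was present throughout the 72 h growth period. Final cell density was read by a modified MTT method. IC50 is the nominal concentration reducing cell density to 50% of controls, with eight controls per plate. Values are means of three determinations.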

[4] = system: CHO-AA8; assay: Inhibition of cell growth in culture against Chinese hamster ovary derived cell line, AA8; type: functional, cell-based, Cricetulus griseus
Method in brief: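 AA8 Chinese hamster ovary cells were kept in log phase in Alpha MEM with 10% fetal calf serum and exposed to drug for 18 h. Drug was removed by three washes with fresh medium, then cells were grown a further 72 h. Cell density was read by methylene blue staining. IC50 is the nominal concentration reducing cell density to 50% of controls, with eight controls per plate. Values are means of three determinations.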

[5] = Hypersensitivity factor value is IC50 of (AA8) to that of UV4 where UV4 is a mutant AA8 line lacking the ability to perform incision repair; type: functional
Method in brief: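 HF is IC50(AA8)/IC50(UV4), where UV4 is an AA8 mutant lacking incision repair. Both lines were grown in Alpha MEM with 10% fetal calf serum and given an 18 h drug exposure, then washed and grown 72 h more. Cell density was read by methylene blue staining, and IC50 was set at 50% of control density.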

[6] = system: P388; assay: Evaluation in vivo against […] cell line for percentage increase in lifespan of drug-treated tumor-bearing animals when treated at 30 mg/kg dose.(ILS); type: functional, Mus musculus; method in brief: as §1
[7] = system: P388; assay: Evaluation in vivo against […] cell line for percentage increase in lifespan of drug-treated tumor-bearing animals when treated at 225 mg/kg dose.(ILS); type: functional, Mus musculus; method in brief: as §1
[8] = system: P388; assay: Evaluation in vivo against […] cell line for percentage increase in lifespan of drug-treated tumor-bearing animals at 30 mg/kg dose.(ILS); NA=Compound inactive at nontoxic doses; type: functional, organism-based; set-up: dose 30 mg/kg; details: Mus musculus; method in brief: as §1
[9] = system: P388; assay: Evaluation in vivo against […] cell line for percentage increase in lifespan of drug-treated tumor-bearing animals at 100 mg/kg dose.(ILS); NA=Compound inactive at nontoxic doses; type: functional, organism-based; set-up: dose 100 mg/kg; details: Mus musculus; method in brief: as §1

| Structure (SMILES) | Increase [1] | Log K [2] | IC50 ([3]; p388) | IC50 ([4]; cho-aa8) | Ratio [5] | IC50 ([4]; Cricetulus griseus, CHO-AA8) | Increase [6] | Increase [7] | IC50 ([3]; Mus musculus, P388) | Increase [8] | Increase [9] |
| --- | --- | --- | --- | --- | --- | --- | --- | --- | --- | --- | --- |
| C[n+]1ccc(Nc2ccc(Cc3ccc(N(CCCl)CCCl)cc3)cc2)c2ccccc21 | 46% | 6.58 M-1 | 72 nM | 600 nM | 20 | – | – | – | – | – | – |
| C[n+]1ccc(Nc2ccc(C(=O)Nc3ccc(N(CCCl)CCCl)cc3)cc2)c2ccccc21 | – | 6.48 M-1 | 490 nM | – | 17 | 340 nM | 28% | – | – | – | – |
| O=C(O)CCCc1ccc(N(CCCl)CCCl)cc1 [CHLORAMBUCIL] | – | – | – | – | 58 | – | – | 37% | – | – | – |
| CCN(CCCl)c1ccc(Oc2ccc(Nc3ccnc4ccccc34)cc2)cc1 | – | – | – | – | 11.3 | 7000 nM | – | – | 500 nM | inactive | – |
| C[n+]1ccc(Nc2ccc(C(=O)c3ccc(N(CCCl)CCCl)cc3)cc2)c2ccccc21 | – | 6.61 M-1 | 1210 nM | – | 6.4 | 2850 nM | – | – | – | – | inactive |
| C[n+]1ccc(Nc2ccc(Oc3ccc(N(CCCl)CCCl)cc3)cc2)c2ccccc21 | – | 6.45 M-1 | – | – | 23 | 650 nM | 20% | – | – | – | – |

Reference: ChEMBL document CHEMBL1125925, “DNA-directed alkylating agents. 4. 4-anilinoquinoline-based minor groove directed aniline mustards” (J Med Chem, 1991)
